Compound activity: PubChem BioAssay, several laboratories
CHOP inh: blocks CHOP induction under ER stress; CHO-K1 CHOP-promoter luciferase, tunicamycin-induced, 15-18 h; inhibition, % at 10 µM; 220,000 tested, 3.8% active; AID 2732;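 active means compounds that reduced the stress-induced luciferase reporter signal by more than about 70% of percent inhibition, limit read from the data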;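 further: 0% = tunicamycin plus vehicle and 100% = wells without tunicamycin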
TLR9-MyD88 inh: inhibitors of human TLR9-MyD88 binding; Q9NR96+Q99836; CHO BLA complementation TLR9-MyD88, CCF4 FRET ratio; inhibition, % at 4.98 µM; 340,000 tested, 0.21% active; AID 504734;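 active means inhibition above the mean over all tested compounds plus 3 SD, cut at about 21% in these data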;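 further: 0% = DMSO only wells and 100% = clavulanate BLA inhibitor control wells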
Target sequence (Q99836 whole entry, looked up): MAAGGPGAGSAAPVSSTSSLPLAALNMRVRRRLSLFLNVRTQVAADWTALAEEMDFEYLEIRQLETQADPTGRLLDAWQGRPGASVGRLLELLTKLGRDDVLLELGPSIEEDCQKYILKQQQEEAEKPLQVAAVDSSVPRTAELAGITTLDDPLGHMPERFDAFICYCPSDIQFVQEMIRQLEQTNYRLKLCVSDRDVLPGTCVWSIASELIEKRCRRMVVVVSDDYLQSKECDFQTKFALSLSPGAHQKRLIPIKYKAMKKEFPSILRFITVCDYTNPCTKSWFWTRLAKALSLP
Target sequence (Q9NR96 whole entry, looked up): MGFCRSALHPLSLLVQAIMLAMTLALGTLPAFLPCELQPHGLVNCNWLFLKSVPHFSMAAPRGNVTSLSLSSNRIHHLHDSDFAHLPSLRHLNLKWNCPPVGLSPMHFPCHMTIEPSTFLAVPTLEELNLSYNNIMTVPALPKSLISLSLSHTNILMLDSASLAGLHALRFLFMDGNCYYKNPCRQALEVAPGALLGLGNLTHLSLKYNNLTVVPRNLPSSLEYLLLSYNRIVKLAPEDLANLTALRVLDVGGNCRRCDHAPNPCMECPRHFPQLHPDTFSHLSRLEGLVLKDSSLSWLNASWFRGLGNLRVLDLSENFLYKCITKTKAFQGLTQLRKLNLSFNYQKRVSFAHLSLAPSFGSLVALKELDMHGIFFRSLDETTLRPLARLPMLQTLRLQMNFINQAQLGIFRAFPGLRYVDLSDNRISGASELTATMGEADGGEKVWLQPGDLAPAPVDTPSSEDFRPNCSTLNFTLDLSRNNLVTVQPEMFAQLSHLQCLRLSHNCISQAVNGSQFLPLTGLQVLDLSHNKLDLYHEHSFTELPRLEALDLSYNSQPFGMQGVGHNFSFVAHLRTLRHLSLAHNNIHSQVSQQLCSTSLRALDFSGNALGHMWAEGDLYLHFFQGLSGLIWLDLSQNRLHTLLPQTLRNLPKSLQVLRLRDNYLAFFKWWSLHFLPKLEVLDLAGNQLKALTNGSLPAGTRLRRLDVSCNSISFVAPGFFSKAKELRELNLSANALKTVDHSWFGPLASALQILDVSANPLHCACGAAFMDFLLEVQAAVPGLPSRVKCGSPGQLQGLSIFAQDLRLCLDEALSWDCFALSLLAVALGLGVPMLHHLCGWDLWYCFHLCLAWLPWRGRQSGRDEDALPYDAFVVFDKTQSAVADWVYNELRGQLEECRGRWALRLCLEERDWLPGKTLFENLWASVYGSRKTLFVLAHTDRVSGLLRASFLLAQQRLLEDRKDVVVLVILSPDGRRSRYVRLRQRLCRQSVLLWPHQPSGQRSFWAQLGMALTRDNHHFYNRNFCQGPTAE
TLR4 MyD88 comp: blocks binding of human TLR4 to MyD88; AID 861; 200,000 tested, 0.18% active; inhibition, % at 8.4 µM; O00206+Q99836; HeLa CL3-4 TLR4/MyD88 BLA complementation, FRET ratio; in the data active means inhibition above about 25%;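 further: 0% = vehicle and 100% = reference inhibitor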
XBP1 UPR activ: activators of adaptive arm of unfolded protein response (XBP1) | CHO-XBP1 luciferase reporter, IRE1-XBP1 UPR activation, luminescence; percent of tunicamycin response, DMSO as zero | 330,000 tested, 0.33% active | activation, % at 20 µM;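 active means versus positive control, 20 µM dose yields 30% or more activation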;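 further: 100% = tunicamycin at 10 µg/mL and 0% = DMSO only wells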
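incubation = overnight seeding at 37 °C, 6 h compound treatment at 37 °C | assay system = CHO-XBP1 cells stably carrying IRE1-XBP1-driven luciferase reporter | input = 1000 cells per well | detection = luciferase luminescence | dosing = single point, 20 µM final compound, 1% DMSO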
NOD2-RIPK2 inh: NOD2-RIPK2 protein interaction inhibition. inhibition, % at 4.98 µM. AID 624267. 360,000 tested, 0.38% active. CHO BLA complementation NOD2-RIPK2, CCF4 ratio. O43353; in the data active means inhibition above about 21%;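 further: 0% = vehicle only and 100% = reference blocker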
CHOP UPR activ: apoptotic UPR (CHOP) activation. activation, % at 10 µM. CHO-CHOP luciferase reporter, luminescence; percent of tunicamycin response over DMSO baseline. AID 449763. 330,000 tested, 0.34% active;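 active means at 10 µM dose, activation of 40% or more, normalized to positive control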;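 further: 100% = tunicamycin at 10 µg/mL and 0% = DMSO alone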
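Material: CHO-CHOP cells, stable luciferase reporter of PERK-eIF2a-CHOP signalling; quantity: 500 reporter cells seeded per well; buffer or medium: F12 medium containing 10% fetal bovine serum; compound: one dose, 10 µM in 0.5% DMSO; incubation: 6 h compound treatment, 37 °C; measured by: Steady-Glo luciferase luminescence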
* = called active by the depositor; x = not tested or not shown. Shown is part of a subset that was picked to be rich in hits.

SMILES | CHOP inh | TLR9-MyD88 inh | TLR4 MyD88 comp | XBP1 UPR activ | NOD2-RIPK2 inh | CHOP UPR activ
Cc1ccc(OCC(=O)Nc2cccc(-c3nnc(-c4ccccc4)o3)c2)c(C)c1 | 14 | 1 | -8 | 1 | 1 | 3
Cc1cc(Cl)c2c(c1)[C@]1(C(=O)N2)[C@@H]2C(=O)N(Cc3ccccc3)C(=O)[C@@H]2[C@@H]2CCCN21 | 71* | -15 | -11 | -2 | 3 | 0
O=C(Nc1ccc(OCC(F)(F)C(F)F)c(C(F)(F)F)c1)c1ccccc1O | 108* | -11 | -12 | 6 | 0 | 16
CN(C)S(=O)(=O)c1ccc(NC(=O)CN2CCN(C(c3ccccc3)c3ccccc3)CC2)cc1 | 23 | 4 | 6 | 1 | -7 | 0
Cc1ccc(C(=O)NCC(=O)OCC(=O)Nc2cc(S(=O)(=O)N3CCOCC3)ccc2Cl)s1 | x | 3 | x | -3 | -3 | 0
O=C(NC1CCCC1)C1c2ccccc2OCC(=O)N1Cc1cccnc1 (stereo not drawn) | x | x | x | x | -7 | x
CCSc1nnc(NC(=O)CSc2nc(CC)nc3c2c(=O)n(C)c(=O)n3C)s1 | 82* | -2 | -18 | -3 | -7 | 0
COc1ccc(NC(=O)C2(C)Cc3c(-c4cccc(C(F)(F)F)c4)ccnc3O2)cn1 (stereo not drawn) | x | x | x | x | 8 | x
Cc1nc(Nc2ccccc2)sc1-c1ccccc1 | 70* | 1 | -15 | 0 | -2 | 7
CC[C@H](CO)Nc1nc(Nc2cccc(Cl)c2)c2ncn(C(C)C)c2n1 | 83* | 7 | x | 4 | 21 | 0
COc1ccc([C@H]2CC(=O)C=C(c3cccc4c3Oc3ccccc3S4)C2)cc1 | x | 4 | x | -1 | -3 | -2
Fc1ccc(CN2CCN(C(=S)NCCc3ccccc3)CC2)c(Cl)c1 | 85* | -11 | -4 | 3 | 10 | 0
CN(C(=O)c1ccccc1)c1nc2ccccc2s1 | 72* | -7 | -4 | -10 | -3 | -2
O=c1[nH]nc(Cc2ccc(Cl)cc2Cl)c2ccccc12 | 80* | -2 | 0 | -2 | -4 | -1
Cc1ccc(NCC(=O)N=Nc2c(O)[nH]c3ccc([N+](=O)[O-])cc23)cc1 | -45 | x | x | 4 | x | 8
O=C(CNc1ccccc1)N/N=C/c1cn(-c2ccccc2)nc1-c1ccccc1 | 96* | -7 | -7 | 0 | -3 | 7
Cc1ccc(C(=O)N2CCN(c3ccc(NC(=O)c4ccc(Br)o4)cc3)CC2)cc1 | 72* | -1 | -4 | 1 | 2 | -1
Nc1ccnc(=O)[nH]1 | x | 3 | x | -5 | -9 | 0
Oc1c(C(c2ccco2)N2CCN(C(c3ccccc3)c3ccccc3)CC2)sc2ncnn12 (stereo not drawn) | 95* | 0 | -9 | -3 | 14 | 3
CC(=O)N1CCC(C(=O)c2ccc(Cl)cc2)CC1 | 89* | -3 | -6 | -3 | 2 | -2
COc1ccc(-c2cc(C(F)(F)F)c(C#N)c(SCC(=O)Nc3ccccc3C#N)n2)cc1 | 44 | x | 7 | 23 | x | 18
OCCCc1nc2n(n1)C(c1cccs1)C=C(c1ccccc1)N2 (stereo not drawn) | -7 | x | 24 | 6 | x | 2
COc1cc2c3c(c1)-c1c(sn(-c4cc(OC)ccc4OC)c1=S)C(C)(C)N3C(=O)C2=O | 2 | -5 | 11 | 1 | -3 | 2
Cc1ccc(Nc2cc(C)nc(-c3ccccc3O)n2)cc1 | 56 | -7 | -4 | 0 | -6 | 3
COc1ccc(C(=O)O/N=C(\N)Cc2ccc([N+](=O)[O-])cc2)c(OC)c1 | 42 | 0 | x | 1 | -2 | 0
SMILES | CHOP inh | TLR9-MyD88 inh | TLR4 MyD88 comp | XBP1 UPR activ | NOD2-RIPK2 inh | CHOP UPR activ
Cc1ccc(C)c(NC(=O)CN(C)C(=O)[C@@H](NC(=O)c2ccc(C(C)(C)C)cc2)C(C)C)c1 | 83* | -2 | -3 | -4 | -1 | -1
CCOCCn1c(SCc2ccc(C)cc2)nc2c1c(=O)[nH]c(=O)n2C | 27 | -2 | -11 | 6 | -4 | 2
CCOC(=O)c1c(NC(=O)CN2CCCCC2)sc2c1CCN(C(=O)OCC)C2 | 81* | -16 | 11 | -2 | 1 | 2
CC(C)C[C@H](NC(=O)c1nc[nH]c1C(=O)N1CCc2ccccc2C1)C(=O)OCc1ccccc1 | 92* | 2 | x | -5 | -2 | -1
CC1=C(C(=O)OCc2ccccc2)C(c2cccnc2)n2ncnc2N1 (stereo not drawn) | -1 | -49 | -17 | -1 | 4 | 1
O=c1cc(N2CCCCC2)c(-c2ccccc2)nn1Cc1ccccc1Cl | 90* | -1 | 1 | -4 | 5 | 2
COC(=O)c1ccc(/C=N/Nc2nc(C)c(C)s2)cc1 | -41 | 4 | x | 0 | 11 | 7
CC(C)(c1ccccc1)c1ccc(OCCn2cnc3ccccc3c2=O)cc1 | 77* | 3 | -6 | 0 | 1 | 2
CC1(C)CC(=O)N(c2cccc(C(F)(F)F)c2)C(=O)C1 | x | 6 | x | -5 | -13 | 1
CCOC(=O)Cn1c2ccc(OC)cc2c2nc3ccccc3nc21 | 35 | -5 | 4 | 1 | 0 | -1
COc1cc(OC)cc(C(=O)NCC(=O)OCC(=O)/C=C2/N(C)c3ccccc3C2(C)C)c1 | 61 | 4 | -4 | 0 | 0 | -3
O=C(Nc1cccc(S(=O)(=O)N2CCCCC2)c1)c1ccc2c(=O)n3c(nc2c1)CCCCC3 | 43 | -5 | -10 | 7 | -8 | 2
OCCn1c(Cl)nc2ccccc21 | -8 | 0 | 1 | -1 | 3 | 0
Cc1ccc(C(O)(c2ccccc2)c2ccccc2C(C)N(C)C)c(C)c1 (stereo not drawn) | 96* | 8 | 5 | 1 | 3 | 0
CCOc1ccc(C(=O)NNC(=O)CCNC(=O)c2ccco2)cc1OC | x | 2 | x | 2 | 9 | 0
Cc1sc2ncnc(N3CCCCC3)c2c1C | 23 | -7 | 3 | 1 | -4 | -1
COc1ccc(S(=O)(=O)N(C)C[C@H]2Oc3ncc(C#CC4(O)CCCC4)cc3C(=O)N([C@@H](C)CO)C[C@@H]2C)cc1 | x | 0 | x | x | -2 | x
NC(=O)CC(NC(=O)Cc1cccc2ccccc12)c1ccc(N2CCN(c3ccccc3)CC2)c([N+](=O)[O-])c1 (stereo not drawn) | 87* | 6 | x | -3 | 3 | 4
C=CC[n+]1c(/C=C2\C=Cc3cc(C)ccc3N2CC)ccc2ccccc21 | 72* | -9 | 8 | 6 | -4 | 21
Cc1oc2c(c1C(=O)NCc1cccnc1)C(=O)c1ccccc1C2=O | 104* | x | -38 | -8 | x | -6
Cc1cnc(C(=O)OCC(=O)NC(=O)NC(C)C)cn1 | 77* | -10 | -13 | 0 | 1 | -1
O=c1[nH]c(=O)n(Cc2ccccc2)c2nc(-c3ccco3)cc(C(F)(F)F)c12 | 71* | 0 | -2 | 11 | 6 | -3
Cc1ccc(CNC(=O)c2ccccc2NC(=O)CN2CC(C)OC(C)C2)cc1 (stereo not drawn) | x | -3 | x | 0 | -13 | 2
COc1ccc(N=Nc2cnc(C)nc2-c2ccccc2)cc1 | 73* | 8 | -7 | 0 | 1 | 0
O=C(Nc1ccc2oc(-c3cccnc3)nc2c1)c1ccc(Br)o1 | 77* | -6 | -6 | 14 | 4 | 0
